In ChEMBL document CHEMBL1268842, “Discovery of N-benzyl-2-[(4S)-4-(1H-indol-3-ylmethyl)-5-oxo-1-phenyl-4,5-dihydro-6H-[1,2,4]triazolo[4,3-a][1,5]benzodiazepin-6-yl]-N-isopropylacetamide, an orally active, gut-selective CCK1 receptor agonist for the potential treatment of obesity” (Bioorg Med Chem Lett, 2010):
≈ marks a conversion by molar mass, not a printed value. Calls of active or inactive are those of the source. The calls are words filed in the database; no cut-off is given here.

How the values were obtained:
[1] = Lipophilicity, log D of the compound at pH 7.4; assay type: physicochemical; settings: buffer
[2] = target: T1, Cholecystokinin receptor type A (Homo sapiens, UniProt P32238); experiment: Displacement of [125I]CCK8 from human CCK1 receptor expressed in CHO cells; assay type: cell-based
T1 sequence (P32238 whole entry): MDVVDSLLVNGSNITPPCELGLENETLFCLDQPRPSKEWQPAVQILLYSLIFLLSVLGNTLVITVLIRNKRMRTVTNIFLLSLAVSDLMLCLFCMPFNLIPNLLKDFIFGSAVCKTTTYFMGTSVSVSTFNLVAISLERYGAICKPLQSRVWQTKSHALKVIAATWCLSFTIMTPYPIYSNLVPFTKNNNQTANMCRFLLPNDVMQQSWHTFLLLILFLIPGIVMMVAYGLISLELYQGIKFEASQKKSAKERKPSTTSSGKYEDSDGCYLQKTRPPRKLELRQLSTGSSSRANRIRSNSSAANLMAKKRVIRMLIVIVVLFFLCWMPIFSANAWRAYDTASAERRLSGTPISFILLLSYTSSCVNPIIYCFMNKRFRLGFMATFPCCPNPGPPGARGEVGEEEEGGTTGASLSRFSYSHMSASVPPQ
How it was run: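 Binding IC50 at the human CCK1 receptor. Values are mean ± standard error of at least three independent experiments.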

[3] = target: T1, Cholecystokinin receptor type A; experiment: Agonist activity at human CCK1 receptor expressed in CHO cells assessed as induction of calcium release by FLIPR assay; assay type: functional, cell-based
How it was run: (§1)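 Calcium release was measured by FLIPR at the human CCK1 receptor. EC50 and efficacy were expressed as % agonism versus CCK-8. Values are mean ± standard error of at least three independent experiments.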

[4] = target: T2, Cholecystokinin receptor type A (Homo sapiens) (UniProt P32238); experiment: Agonist activity at human CCK1 receptor expressed in CHO cells assessed as induction of calcium release by FLIPR assay relative to CCK8; assay type: functional, cell-based; how it was run: as §1
T2 sequence (whole entry): T1 sequence (P32238 whole entry)

[5] = Intrinsic clearance in human liver microsomes; assay type: ADME, Microsome
[6] = Kinetic solubility of the compound at pH 6.5; assay type: physicochemical; settings: buffer
[7] = target: T3, Cholecystokinin receptor type A (Rattus norvegicus, UniProt P30551); experiment: Displacement of [125I]CCK8 from rat CCK1 receptor expressed in CHO cells; assay type: cell-based
T3 sequence (P30551 whole entry): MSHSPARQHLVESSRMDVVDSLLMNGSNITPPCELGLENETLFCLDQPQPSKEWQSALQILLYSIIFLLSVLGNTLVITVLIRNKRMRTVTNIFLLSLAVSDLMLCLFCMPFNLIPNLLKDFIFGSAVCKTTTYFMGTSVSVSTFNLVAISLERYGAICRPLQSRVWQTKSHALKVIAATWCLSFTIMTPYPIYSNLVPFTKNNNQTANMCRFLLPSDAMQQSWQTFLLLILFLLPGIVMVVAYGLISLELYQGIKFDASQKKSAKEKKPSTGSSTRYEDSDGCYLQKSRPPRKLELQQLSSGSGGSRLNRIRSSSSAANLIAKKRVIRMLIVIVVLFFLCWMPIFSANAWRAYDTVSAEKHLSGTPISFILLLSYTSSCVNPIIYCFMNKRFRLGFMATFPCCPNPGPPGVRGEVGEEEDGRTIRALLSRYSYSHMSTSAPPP
How it was run: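 Binding IC50 at the rat CCK1 receptor. Values are mean ± standard error of at least two independent experiments.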

[8] = target: T3, Cholecystokinin receptor type A; experiment: Agonist activity at rat CCK1 receptor expressed in CHO cells assessed as induction of calcium release by FLIPR assay; assay type: functional, cell-based
How it was run: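 Calcium release was measured by FLIPR at the rat CCK1 receptor to give EC50. Values are mean ± standard error of at least two independent experiments.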

Mus musculus [9] = experiment: Induction of emptying of gallbladder in C57BL/6J mouse at 6 mg/kg, po measured at 1 hr; assay type: functional
How it was run: (§2)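 Mouse gallbladder emptying model. Compounds were given orally, as amorphous material unless noted or as an SDD formulation where stated. Gallbladder emptying (%) was read at 1 h after 6 mg/kg. Gallbladder refilling was assessed at 24 h.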

Mus musculus [10] = experiment: Induction of emptying of gallbladder in C57BL/6J mouse at 6 mg/kg, po measured at 24 hrs; assay type: functional
How it was run: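 Mice dosed orally; compound given as amorphous solid unless noted, with one analog in spray-dried dispersion formulation. Read-out is % gallbladder emptying after dosing.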

Rattus norvegicus [11] = experiment: Antiobesity activity in Sprague-Dawley rat assessed as reduction in spontaneous food intake at 6 mg/kg, po measured at 4 hrs; assay type: functional
How it was run: (§3)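 Rats were dosed orally at 6 mg/kg, as amorphous material unless stated or as a solid spray-dried dispersion (SDD). Spontaneous food intake was measured against vehicle at 4 h post-dose, and at 12 h where stated. Significance was P <0.05 versus vehicle unless noted.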

[12] = Biliary clearance in Sprague-Dawley rat assessed as parent compound excretion into bile at 3 mg/kg, iv by HPLC/MS/MS analysis; assay type: ADME, organism-based; set-up: dose 3 mg/kg, route intravenous; settings: read-out: Activity
[13] = target: T4, Gastrin/cholecystokinin type B receptor (Homo sapiens) (UniProt P32239); experiment: Agonist activity at CCK2 receptor assessed as calcium mobilization by FLIPR assay; assay type: functional
T4 sequence (whole entry): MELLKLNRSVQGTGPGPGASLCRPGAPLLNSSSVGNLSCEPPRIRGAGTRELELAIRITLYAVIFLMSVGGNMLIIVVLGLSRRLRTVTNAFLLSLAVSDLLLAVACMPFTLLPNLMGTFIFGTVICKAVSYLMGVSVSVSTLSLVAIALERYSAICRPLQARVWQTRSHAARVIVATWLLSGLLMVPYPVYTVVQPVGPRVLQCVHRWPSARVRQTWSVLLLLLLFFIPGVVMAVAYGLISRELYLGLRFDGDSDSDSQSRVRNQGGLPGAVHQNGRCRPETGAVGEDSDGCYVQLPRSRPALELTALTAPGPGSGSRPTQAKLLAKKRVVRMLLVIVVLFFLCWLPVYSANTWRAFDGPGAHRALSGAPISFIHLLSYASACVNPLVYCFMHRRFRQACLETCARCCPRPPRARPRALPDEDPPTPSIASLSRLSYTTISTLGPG

[14] = target: T4, Gastrin/cholecystokinin type B receptor (Homo sapiens); experiment: Agonist activity at CCK2 receptor by [35S]GTPgammaS binding assay; assay type: functional
Mus musculus [15] = experiment: Induction of emptying of gallbladder in C57BL/6J mouse at 6 mg/kg, po administered via SDD formulation measured at 1 hr; assay type: functional; how it was run: as §2
Rattus norvegicus [16] = experiment: Antiobesity activity in Sprague-Dawley rat assessed as reduction in spontaneous food intake at 6 mg/kg, po administered via SDD formulation measured at 4 hrs; assay type: functional; how it was run: as §3
Rattus norvegicus [17] = experiment: Antiobesity activity in Sprague-Dawley rat assessed as reduction in spontaneous food intake at 6 mg/kg, po measured at 4 hrs relative to vehicle; assay type: functional; set-up: scale not given: the % may be the effect or the level left; how it was run: as §3
Rattus norvegicus [18] = experiment: Antiobesity activity in Sprague-Dawley rat assessed as reduction in spontaneous food intake at 6 mg/kg, po measured at 4 hrs in presence of 20 mg/kg CCK1R antagonist lorglumide relative to vehicle; assay type: functional
Rattus norvegicus [19] = experiment: fCmax in Sprague-Dawley rat at 6 mg/kg, po by HPLC/MS/MS analysis; assay type: ADME, organism-based; set-up: dose 6 mg/kg, route oral; settings: in vivo
How it was run: (§4)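 Male Sprague-Dawley rats, n of 3, given a single 3.0 mg/kg iv dose or 6.0 mg/kg po dose. Plasma exposure was followed over time. Values are mean with standard deviation.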

[20] = Plasma clearance in Sprague-Dawley rat at 3 mg/kg, iv by HPLC/MS/MS analysis; assay type: ADME, organism-based; set-up: dose 3 mg/kg, route intravenous; how it was run: as §4
[21] = Volume of distribution at steady state in Sprague-Dawley rat at 3 mg/kg, iv by HPLC/MS/MS analysis; assay type: ADME, organism-based; set-up: dose 3 mg/kg, route intravenous; settings: in vivo, read-out: Vdss; how it was run: as §4
[22] = AUC (0 to tlast) in Sprague-Dawley rat at 3 mg/kg, iv by HPLC/MS/MS analysis; assay type: ADME, organism-based; set-up: dose 3 mg/kg, route intravenous; settings: plasma; how it was run: as §4
[23] = AUC (0 to tlast) in Sprague-Dawley rat at 6 mg/kg, po by HPLC/MS/MS analysis; assay type: ADME, organism-based; set-up: dose 6 mg/kg, route oral; settings: plasma; how it was run: as §4
Rattus norvegicus [24] = experiment: Biliary clearance in Sprague-Dawley rat at 3 mg/kg, iv by HPLC/MS/MS analysis; assay type: ADME, organism-based; set-up: dose 3 mg/kg, route intravenous; settings: in vivo
[25] = Half life in Sprague-Dawley rat at 3 mg/kg, iv by HPLC/MS/MS analysis; assay type: ADME, organism-based; set-up: dose 3 mg/kg, route intravenous; settings: in vivo; how it was run: as §4
[26] = Oral bioavailability in Sprague-Dawley rat at 6 mg/kg by HPLC/MS/MS analysis; assay type: ADME, organism-based; settings: in vivo; how it was run: as §4
Rattus norvegicus [27] = experiment: Tmax in Sprague-Dawley rat at 6 mg/kg, po by HPLC/MS/MS analysis; assay type: ADME, organism-based; set-up: dose 6 mg/kg, route oral; settings: in vivo; how it was run: as §4
[28] = Cmax in Sprague-Dawley rat at 6 mg/kg, po by HPLC/MS/MS analysis; assay type: ADME, organism-based; set-up: dose 6 mg/kg, route oral; settings: in vivo; how it was run: as §4
Rattus norvegicus [29] = species on record: Rattus norvegicus; settings: Sprague-Dawley, 6 mg/kg
[30] = Blood clearance predicted from rat liver microsomes; settings: whole blood

| SMILES | logD ([1]; read-out: logD) | IC50 [2] | EC50 [3] | Activity [4] | CLint scaled [5] | solubility kinetic [6] | IC50 [7] | EC50 [8] | Activity (Mus musculus [9]) | inhibition in vivo at 6 mg/kg (Rattus norvegicus [11]) | Activity [13] | Activity [14] | also measured |
| --- | --- | --- | --- | --- | --- | --- | --- | --- | --- | --- | --- | --- | --- |
| CC(C)N(C(=O)CN1C(=O)[C@H](NC(=O)Nc2cccc(C(=O)O)c2)C(=O)N(c2ccccc2)c2ccccc21)c1ccccc1 | 1.09 | 131 nM | 283 nM | 62.8% | < 8 mL/min/kg | 499 µM (≈ 302 µg/mL) | 52.6 nM | 63.8 nM | 82% | 52% | – | – | Activity (Mus musculus [10]): 91.4%; dose excreted [12]: 65% |
| CC(C)N(Cc1ccccc1)C(=O)CN1C(=O)[C@@H](Cc2c[nH]c3ccccc23)c2nnc(-c3ccccc3)n2-c2ccccc21 [CE-326597] | – | – | – | 53% | 199 mL/min/kg | 0.94 µM (≈ 0.559 µg/mL) | – | – | – | – | inactive | inactive | logD [1]: 3.39; Activity (Mus musculus [15]): 91%; inhibition in vivo at 6 mg/kg (Rattus norvegicus [16]): 56%; Activity (Rattus norvegicus [17]): -56%; inhibition (INH) (Rattus norvegicus [18]): 2.4%; fCmax (Rattus norvegicus [19]): 0.98 nM; clearance [20]: 41.7 mL/min/kg; Vd [21]: 3.7 L/kg; AUC(0-t) [22]: 1190 ng·h/mL; AUC(0-t) [23]: 42.5 ng·h/mL; CL_biliary (Rattus norvegicus [24]): 0.0277 mL/min/kg; half-life [25]: 1.37 h; bioavailability [26]: 1%; Tmax (Rattus norvegicus [27]): 1.33 h; Cmax [28]: 14.6 ng/mL; inhibition (Rattus norvegicus [29]): Active; clearance [30]: 47 mL/min/kg |
| CC(C)N(Cc1ccccc1)C(=O)CN1C(=O)C(Cc2n[nH]c3ccccc23)c2nnc(-c3ccccc3)n2-c2ccccc21 (stereo unspecified) | 3.16 | 48.5 nM | 522 nM | 72.3% | 39.5 mL/min/kg | 2.26 µM (≈ 1.35 µg/mL) | 21 nM | 481 nM | 86.3% | 43% | inactive | inactive | – |
